Converted amounts (≈) assume the structure as drawn.
What was measured:
Format in all cases: functional
[1] = tested on: Bacteroides fragilis; test: Minimum inhibitory concentration against Bacteroides fragilis(NCTC 9343)(in vitro)
In short: (§1)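 Broth microdilution: drug stock of 200 μg/mL in 20% polyethylene glycol 200/water, serially diluted 2-fold in the wells to final concentrations of 0.8–100 μg/mL. Final inoculum was 10⁸ organisms/mL. Plates were held at 37 °C for 48 h, in an anaerobic chamber for anaerobes or a conventional incubator for aerobes. MIC was then read.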

[2] = tested on: Anaerococcus prevotii; test: Minimum inhibitory concentration against Peptococcus prevotti(in vitro); in short: as §1
[3] = tested on: Clostridium perfringens; test: Minimum inhibitory concentration against Clostridium perfringens (NCTC 8237)(in vitro)
In short: (§2)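 Broth microdilution MIC in 96-well plates. Drugs dissolved in 20% polyethylene glycol 200/water (stock 200 μg/mL), then serially diluted 2-fold in the wells to final concentrations of 0.8–100 μg/mL. Final inoculum 10⁸ organisms/mL. Plates incubated 48 h at 37 °C in an anaerobic chamber before the MIC was read.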

[4] = tested on: Fusobacterium necrophorum; test: Minimum inhibitory concentration against Fusobacterium necrophorum (ATCC 11295)(in vitro); in short: as §1
[5] = tested on: Bacteroides fragilis; test: Minimum inhibitory concentration against Bacteroides fragilis (WSI)(in vitro); in short: as §1
[6] = tested on: Clostridium perfringens; test: Minimum inhibitory concentration against Clostridium perfringens (NCTC 523)(in vitro); in short: as §2
[7] = tested on: Bacteroides fragilis; test: Minimum inhibitory concentration against Bacteroides fragilis(NCTC 9344)(in vitro); in short: as §1
[8] = tested on: Finegoldia magna; test: Minimum inhibitory concentration against Peptococcus magnus(in vitro); in short: as §1
[9] = tested on: Peptostreptococcus anaerobius; test: Minimum inhibitory concentration against Peptostreptococcus anaerobius(in vitro); in short: as §1
[10] = tested on: Cutibacterium acnes; test: Minimum inhibitory concentration against Propionibacterium acnes(NCTC 7337)(in vitro); in short: as §1
[11] = tested on: Cutibacterium acnes; test: Minimum inhibitory concentration against Propionibacterium acnes(NCTC 737)(in vitro); in short: as §1
[12] = tested on: Bacteroides fragilis; test: Minimum inhibitory concentration against Bacteroides fragilis (MZ-R)(in vitro); in short: as §1
[13] = tested on: Bacteroides fragilis; test: Minimum inhibitory concentration against Bacteroides fragilis(NCTC 10581)(in vitro); in short: as §1
[14] = tested on: Staphylococcus aureus; test: Minimum inhibitory concentration against Staphylococcus aureus(ATCC 25923)(in vitro); in short: as §1
[15] = tested on: Escherichia coli; test: Minimum inhibitory concentration against Escherichia coli(ATCC 25922)(in vitro); in short: as §1
[16] = tested on: Proteus vulgaris; test: Minimum inhibitory concentration against Proteus vulgaris(ATCC 13315)(in vitro); in short: as §1
[17] = tested on: Klebsiella pneumoniae; test: Minimum inhibitory concentration against Klebsiella pneumoniae (ATCC 13883)(in vitro); in short: as §1
[18] = tested on: Streptococcus pyogenes; test: Minimum inhibitory concentration against Streptococcus pyogenes(ATCC 19615)(in vitro); in short: as §1
[19] = tested on: Pseudomonas aeruginosa; test: Minimum inhibitory concentration against Pseudomonas aeruginosa (ATCC 27853)(in vitro); in short: as §1

Compound | MIC [1] | MIC [2] | MIC [3] | MIC [4] | MIC [5] | MIC [6] | MIC [7] | MIC [8] | MIC [9] | MIC [10] | MIC [11] | MIC [12] | MIC [13] | MIC [14] | MIC [15] | MIC [16] | MIC [17] | MIC [18] | MIC [19]
Cc1ncc([N+](=O)[O-])n1CCO [METRONIDAZOLE] | < 0.8 µg/mL | 1.5 µg/mL (≈ 8.76 µM) | < 0.8 µg/mL | < 0.8 µg/mL | 1.5 µg/mL (≈ 8.76 µM) | < 0.8 µg/mL | < 0.8 µg/mL | < 0.8 µg/mL | < 0.8 µg/mL | > 100 µg/mL | > 100 µg/mL | 6.2 µg/mL (≈ 36.2 µM) | < 0.8 µg/mL |  |  |  |  |  | 
O=C(c1ccc(Cl)cc1Cl)C(O)(Cn1ccnc1)c1ccccc1 (stereo unspecified) | > 100 µg/mL | 12.5 µg/mL (≈ 34.6 µM) | 25 µg/mL (≈ 69.2 µM) | > 100 µg/mL | > 100 µg/mL | 12.5 µg/mL (≈ 34.6 µM) | > 100 µg/mL | > 100 µg/mL | 50 µg/mL (≈ 138 µM) | 50 µg/mL (≈ 138 µM) | 100 µg/mL (≈ 277 µM) | > 100 µg/mL | 50 µg/mL (≈ 138 µM) | 25 µg/mL (≈ 69.2 µM) | > 100 µg/mL | > 100 µg/mL | > 100 µg/mL |  | 
O=C(c1ccc(Cl)cc1Cl)C(Br)(Cn1ccnc1)c1ccccc1 (stereo unspecified) | < 0.8 µg/mL | 1.5 µg/mL (≈ 3.54 µM) | < 0.8 µg/mL | < 0.8 µg/mL | < 0.8 µg/mL | < 0.8 µg/mL | < 0.8 µg/mL | 1.5 µg/mL (≈ 3.54 µM) | 1.5 µg/mL (≈ 3.54 µM) | < 0.8 µg/mL | < 0.8 µg/mL | < 0.8 µg/mL | < 0.8 µg/mL | 1.5 µg/mL (≈ 3.54 µM) | > 100 µg/mL | 12.5 µg/mL (≈ 29.5 µM) | > 100 µg/mL | < 0.8 µg/mL | > 100 µg/mL
C=C(C(=O)c1ccc(Cl)cc1Cl)c1ccccc1 | < 0.8 µg/mL | < 0.8 µg/mL | < 0.8 µg/mL | < 0.8 µg/mL | < 0.8 µg/mL | < 0.8 µg/mL | < 0.8 µg/mL | < 0.8 µg/mL | < 0.8 µg/mL | < 0.8 µg/mL | < 0.8 µg/mL | < 0.8 µg/mL | < 0.8 µg/mL | < 0.8 µg/mL | > 100 µg/mL | 6.2 µg/mL (≈ 22.4 µM) | > 100 µg/mL | < 0.8 µg/mL | > 100 µg/mL
O=C(c1ccc(Cl)cc1Cl)C(Cn1ccnc1)c1ccccc1 (stereo unspecified) | < 0.8 µg/mL | < 0.8 µg/mL | < 0.8 µg/mL | < 0.8 µg/mL | < 0.8 µg/mL | < 0.8 µg/mL | < 0.8 µg/mL | < 0.8 µg/mL | < 0.8 µg/mL | < 0.8 µg/mL | < 0.8 µg/mL | < 0.8 µg/mL | < 0.8 µg/mL | < 0.8 µg/mL | > 100 µg/mL | 6.2 µg/mL (≈ 18 µM) | > 100 µg/mL | < 0.8 µg/mL | > 100 µg/mL
POLYMYXIN B |  |  |  |  |  |  |  |  |  |  |  |  |  | 25 µg/mL | < 0.8 µg/mL | 1.5 µg/mL | < 0.8 µg/mL | 1.5 µg/mL | 3.1 µg/mL
O=C(c1ccc(Cl)cc1Cl)C(F)(Cn1ccnc1)c1ccccc1 (stereo unspecified) | 50 µg/mL (≈ 138 µM) | 6.2 µg/mL (≈ 17.1 µM) | 3.1 µg/mL (≈ 8.53 µM) | 25 µg/mL (≈ 68.8 µM) | 50 µg/mL (≈ 138 µM) | 3.1 µg/mL (≈ 8.53 µM) | 50 µg/mL (≈ 138 µM) | 25 µg/mL (≈ 68.8 µM) | 25 µg/mL (≈ 68.8 µM) | 25 µg/mL (≈ 68.8 µM) | 25 µg/mL (≈ 68.8 µM) | 50 µg/mL (≈ 138 µM) | 50 µg/mL (≈ 138 µM) | 50 µg/mL (≈ 138 µM) | > 100 µg/mL | > 100 µg/mL | > 100 µg/mL | 6.2 µg/mL (≈ 17.1 µM) | > 100 µg/mL
O=C(c1ccc(Cl)cc1Cl)C(Cl)(Cn1ccnc1)c1ccccc1 (stereo unspecified) | < 0.8 µg/mL | < 0.8 µg/mL | < 0.8 µg/mL | < 0.8 µg/mL | < 0.8 µg/mL | < 0.8 µg/mL | < 0.8 µg/mL | < 0.8 µg/mL | < 0.8 µg/mL | < 0.8 µg/mL | < 0.8 µg/mL | < 0.8 µg/mL | < 0.8 µg/mL | 25 µg/mL (≈ 65.8 µM) | > 100 µg/mL | > 100 µg/mL | > 100 µg/mL | 1.5 µg/mL (≈ 3.95 µM) | > 100 µg/mL

Reference: ChEMBL document CHEMBL1125603, “2-Chloro-1-(2,4-dichlorophenyl)-3-(1H-imidazol-1-yl)-2-phenylpropan-1-one hydrochloride, a novel, nonmutagenic antibacterial with specific activity against anaerobic bacteria” (1991)
